# Compound activity deposited in PubChem BioAssay by several laboratories.
# Only some compounds are listed: those with a hit (about 8.2% of all), similar ones and a draw of the others.
# HePTP inhibitor – inhibitors of human HePTP phosphatase, primary screen, biochemical, absorbance, leukemia target. Tyrosine-protein phosphatase non-receptor type 7 (Homo sapiens), P35236. recombinant HePTP phosphatase activity, OD absorbance. inhibition, % at 20 µM. 0.64% of 110,000 active. AID 521, 2006; in the data active means inhibition above about 50%;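 further: plate controls were vehicle for no effect and reference inhibitor for full effect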
# M1 antag – antagonists of rat M1 muscarinic receptor | Muscarinic acetylcholine receptor M1 (Rattus norvegicus), P08482 | CHO-M1 cells, Fluo-4 calcium, ACh EC80 antagonist mode; hits give low values | B-score at 10 µM | 3.4% of 64,000 active | AID 628, 2007;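 active means calcium fluorescence response, raw or row-and-column corrected B-score, differing from the plate sample mean either way at a set confidence level, mostly lower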
# M1 agonist – M1 muscarinic receptor agonists, primary screen, CHO-M1 cells, Fluo-4 calcium, agonist mode; B-score at 10 µM; 3% of 64,000 active; Muscarinic acetylcholine receptor M1; Fluo-4 calcium fluorescence; hits give high values; AID 626, 2007;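 active means fluorescence rise, raw or as B-score row- and column-corrected plate score, outside the 99.7% band of its plate's samples, either direction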
# D1 mod – D1 CRE-luciferase signal change, two-sided – cell-based, HEK293 D1, dopamine EC30, D1 allosteric modulator project, primary screen; D(1A) dopamine receptor (Homo sapiens), P21728; dopamine EC30 potentiation; actives deviate in either direction; B-score at 10 µM; 5.9% of 58,000 active; AID 641, 2007;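 active means luminescence count or its row- and column-corrected plate score outside the 99.7% band of the plate's sample wells, on either side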
# SF-1 act – activators of human SF-1, primary screen, cell-based, CHO-K1, Gal4-SF-1 LBD, luciferase luminescence; Steroidogenic factor 1 (Homo sapiens), Q13285; CHO-K1 Gal4-SF-1 LBD luciferase reporter; % increase over DMSO SF-1-specific signal; activation, % at 10 µM; 1.9% of 65,000 active; AID 522, 2006;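 active means activation above the mean activation of all tested compounds plus 3 SD, cut at about 50% in these data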
# Target sequence (Q13285 whole entry, looked up, the tested form may be a part): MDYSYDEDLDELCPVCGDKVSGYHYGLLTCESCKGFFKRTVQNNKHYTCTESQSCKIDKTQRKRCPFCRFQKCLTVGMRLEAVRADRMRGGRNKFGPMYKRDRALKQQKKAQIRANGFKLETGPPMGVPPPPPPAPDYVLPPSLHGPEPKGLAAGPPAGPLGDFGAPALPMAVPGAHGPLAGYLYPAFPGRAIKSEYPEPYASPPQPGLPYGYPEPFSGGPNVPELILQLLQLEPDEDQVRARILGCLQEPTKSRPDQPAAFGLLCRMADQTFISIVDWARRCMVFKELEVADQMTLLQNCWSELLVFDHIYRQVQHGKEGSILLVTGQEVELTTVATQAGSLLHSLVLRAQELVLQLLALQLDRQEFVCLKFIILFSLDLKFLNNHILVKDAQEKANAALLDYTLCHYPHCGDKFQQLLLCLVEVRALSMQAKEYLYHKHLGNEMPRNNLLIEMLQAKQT
#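 Test system: transient Gal4-SF-1 LBD reporter, CHO-K1; Amount: 4,000 CHO-K1 cells per well; Doses: 10 µM only; Timing: compound exposure 20 h at 37 °C; Signal: luciferase light emission; Read-out basis: percent activation relative to DMSO median and mock-transfected background; Control set: DMSO negative control and −SF1 background wells; Replicates: one test per compound.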
# RORa activator – activators of orphan receptor RORA, primary screen, cell-based, luminescence | Nuclear receptor ROR-alpha (Homo sapiens), P35398 | CHO-K1 Gal4-RORA LBD luciferase reporter; percent increase over mock-subtracted basal signal | activation, % at 10 µM | 1.5% of 65,000 active | AID 560, 2006;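 active means activation above the mean of all tested compounds plus 3 SD, cut at about 49% in these data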;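 further: 0% = DMSO-treated RORA cells and 100% = added signal equal to DMSO minus mock-transfected cells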
# D1 PAM confirm – D1 receptor positive allosteric modulators, retest, confirmation, cell-based, HEK293 D1, CRE-luciferase, duplicate; shares compounds with D1 mod; dopamine EC30 potentiation; hits give high values; luminescence at 10 µM; 88% of 2,200 active;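 active means luminescence in either of two replicates above the same-plate mean plus 3 SD of the low-dose dopamine control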
# D1 ag no DA – D1 receptor agonism without dopamine, confirmation, mechanism study for D1 allosteric modulator project, cell-based, HEK293 D1, CRE-luciferase, secondary assay 1 | AID 646, 2007 | 0.8% of 1,900 active | luminescence, no dopamine; hits give high values | shares compounds with D1 mod | luminescence at 10 µM; in the data active means luminescence above about 3900
# Isoprot counter – counter-screen for D1 modulators: isoproterenol response in HEK293 cells | shares compounds with D1 mod | calls only at 10 µM | AID 647 | 63% of 2,200 active | HEK293 D1 CRE-luciferase, isoproterenol EC30 counter-screen;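 active means luminescence in either replicate above plate mean of wells with a partly effective reference agonist dose plus 3 SD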;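 further: isoproterenol raises cAMP through native beta-adrenoceptor Gs so signal bypasses D1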
# Numbers without * were called inactive; i = inactive; . = not tested or not shown; + = active, no number.
SMILES,HePTP inhibitor,M1 antag,M1 agonist,D1 mod,SF-1 act,RORa activator,D1 PAM confirm,D1 ag no DA,Isoprot counter
COC(=O)c1cc(NC(=O)CSc2nc(C)cc(=O)[nH]2)cc(C(=O)OC)c1,8,-0.28,-0.012,2.9*,6,-14,6652*,1452,i
CC(=O)Nc1ccc2[nH]c(C)cc(=O)c2c1,0,.,.,.,.,.,.,.,.
COC(=O)c1c(NC(=O)Cc2cccs2)sc(C)c1C,9,-0.74,0.64,15*,-9,-15,11876*,1564,+
COc1ccccc1-c1nnc(SCC(=O)N2CCC(C)CC2)o1,1,.,.,3.1*,-1,-14,5288,.,i
CCCNc1nc2c(c(=O)[nH]c(=O)n2C)n1CCc1ccccc1,2,-0.62,0.055,3.1*,-9,11,8752*,1684,i
CC1(C)CC(=O)C2=C(C1)NC1=C(C(=O)CC(C)(C)C1)C2c1ccccc1OCc1ccccc1,2,.,.,.,.,.,.,.,.
Fc1ccc(-c2csc3nnc(SCc4cccnc4)n23)cc1,14,0.39,0.075,17*,1,-5,26500*,1540,+
CCOc1ccccc1NC(=O)CC1Nc2ccccc2NC1=O (stereo not drawn),.,-0.37,-1.3,0.74,4,8,.,.,.
Cc1cc(/C=c2\sc3nc4ccccc4n3c2=O)c(C)n1C,0,.,.,.,.,.,.,.,.
CCn1cc(C(=O)Nc2cccc(NC(C)=O)c2)c2cc(OC)c(OC)cc2c1=O,1,0.11,-0.23,-0.35,-7,9,.,.,.
CC(C)Sc1nc2c(c(=O)n1-c1ccc(F)cc1)SCC2,-8,-1.4,1.6,11*,4,-2,23632*,1816,+
Cc1cccc(C)c1NC(=O)Nc1cccs1,0,-0.48,-0.21,-0.89,-3,-17,.,.,.
C#CCNc1nc(CC)nc2c1nnn2Cc1ccccc1F,-1,-1,-0.12,5.9*,9,13,15288*,1616,+
CC1(C)Cc2ccccc2-c2nnc(SCC(=O)N3CCc4ccccc43)n21,1,-0.084,1.4,-0.46,2,-15,.,.,.
COc1ccccc1/C=c1\sc2nc(-c3cccs3)nn2c1=O,2,1.2,-0.22,0.44,6,-6,.,.,.
CC(C)NC(=O)N(O)C1N(Cc2ccc3c(c2)OCO3)C(=S)SC1(C)C (stereo not drawn),1,0.018,0.0016,-0.63,1,4,.,.,.
Cc1cn(S(=O)(=O)c2ccc(Cl)cc2)c(C)n1,0,.,.,.,.,.,.,.,.
N#Cc1c(-c2ccco2)cc(-c2ccccn2)nc1N,-4,.,.,6.5*,-2,-10,12544*,1548,+
Cc1ccc(C2C(C#N)=C(N)Oc3n[nH]c(-c4cccs4)c32)s1 (stereo not drawn),6,-0.49,-0.13,4.6*,4,2,13468*,1676,i
O=C(Nc1ccccc1-c1ccccc1)c1cnccn1,6,0.5,-1.3,5.2*,18,0,9324*,1564,+
COC(=O)c1cc2ccsc2n1CC(=O)Nc1cc(Cl)ccc1OC,0,0.14,-0.13,1.9,-4,13,.,.,.
C=CCn1cc(C(=O)NCc2cccnc2)c(=O)c2cc(S(=O)(=O)N(CC)CC)ccc21,-5,-0.27,-0.64,2.8*,12,18,9940*,1684,+
CCOC(=O)Cn1c(=O)oc2cc(S(=O)(=O)NCCCc3ccccc3)ccc21,9,-0.35,0.05,.,.,.,.,.,.
Cc1ccc(Cn2c(SCC(C)C)nc3c2c(=O)[nH]c(=O)n3C)cc1,-4,-0.22,-0.025,7*,-10,-13,15640*,1512,+
COc1ccc(-c2ccc(SCC(=O)N3CCOCC3)nn2)cc1OC,5,-0.29,0.11,12*,29,3,27680*,1628,+
SMILES,HePTP inhibitor,M1 antag,M1 agonist,D1 mod,SF-1 act,RORa activator,D1 PAM confirm,D1 ag no DA,Isoprot counter
O=C(Nc1ccccc1C(=O)N1CCOCC1)c1ccc([N+](=O)[O-])cc1,-6,.,.,.,.,.,.,.,.
CC(C)(C)c1[nH]nc2c1C(c1ccncc1)C(C#N)=C(N)O2 (stereo not drawn),4,1.3,1.1,0.88,-16,11,.,.,.
Cc1cc(C)n(-c2nc3c(c(=O)[nH]c(=O)n3C)n2Cc2ccccc2)n1,1,0.21,-0.34,7.9*,0,2,11052*,1636,+
COc1ccc(OC)c(C=NNC(=O)Cn2nnc3ccccc32)c1,6,.,.,.,.,.,.,.,.
CCn1c(=O)c2cc(S(=O)(=O)NC3CCCCC3)ccc2n(CC)c1=O,9,0.03,0.47,4.2*,6,7,6924*,1232,i
CCCc1[nH]nc2c1C(c1cc(OC)ccc1F)C(C#N)=C(N)O2 (stereo not drawn),10,-1.1,1.2,8.2*,4,-18,9940*,.,+
CSc1nc(N2CCOCC2)c2c(c1C#N)CCCCC2,13,-0.58,-0.27,0.29,-16,-3,.,.,.
O=C(CNC(=O)c1ccccc1)c1ccc(Br)cc1,-2,.,.,.,.,.,.,.,.
CCc1nnc(NC(=O)CSc2nc3cccnc3n2C2CCCCC2)s1,-1,1.3,-0.51,6.2*,-2,-10,8624*,1648,+
CCOC(=O)Nc1ccc(S(=O)(=O)Nc2cc(C)nc(C)n2)cc1,-15,.,.,.,.,.,.,.,.
COc1ccccc1C1C=C(c2ccc(Cl)cc2)Nc2nc(N3C(=O)CCC3=O)nn21 (stereo not drawn),2,-0.046,-1.2,1.4,-12,-8,.,.,.
Cc1cccc(-c2nnc3n2N=C(c2ccccc2)CS3)c1,8,0.37,0.16,16*,-10,-16,3880,1728,+
Nc1ncnc2c1ncn2CCOc1ccccc1,8,-0.74,-0.54,4.9*,22,-9,6344*,1408,i
